Measured values reported in PubChem BioAssay AID822 (SRMLSC, 2007).
pEC50: −log10 of the molar value.

The compounds below were run on HUVEC proliferation, viability ATP luminescence (assay: HUVEC proliferation inhibition, dose response, cell-based, ATP luminescence (AID 822);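 note: cells exposed to compound for 72 h before the ATP read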).
Summary of the method: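 Assay system: HUVEC primary endothelial cells, low passage (≤12) / Input: 1250 cells per well / Compound dosing: dose series 0.039 to 20 µM, DMSO 0.2% / Timing: 72 h compound exposure at 37 °C / Measured by: CellTiter-Glo ATP luminescence / Read-out: percent viability relative to median untreated cell signal, EC50 via four-parameter fit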

Structure (SMILES)	pEC50
CCOC(=O)c1c(N)sc2c(OC)c(Br)ccc12	4.78
Cc1cc(C)c2oc(-c3ccc(Cl)c(NC(=O)c4ccc(C#N)cc4F)c3)nc2c1	4.96
O=[N+]([O-])c1ccc(/C=N/Nc2nc(N3CCCC3)nc(N3CCCC3)n2)o1	4.79
Cc1ccccc1-c1nc(CN2CCC(C(=O)NCCCN3CC(C)CC(C)C3)CC2)c(C)o1 (stereo not drawn)	5.31
CCN1CCN(c2ncc(C(=O)Nc3cc(Cl)c(OC)cc3OC)c3ccccc23)CC1	4.85
COc1ccc(C(=O)Nc2ccccc2C(=O)N(Cc2ccco2)C(C(N)=O)C(C)C)cc1 (stereo not drawn)	4.84
Cc1cccc(Nc2nc(NCc3ccco3)nc(N3CCOCC3)n2)c1	5.67
Oc1c(I)cc(Cl)c2cccnc12	5.71
Nc1c(C(=O)C2CC2)sc2nc(-c3cccs3)cc(C(F)(F)F)c12	5.09
Cc1cc(S(=O)(=O)N2CCN(Cc3ccc4c(c3)OCO4)CC2)cc(C)c1N1CCCC1=O	4.74
Nc1nc(NC(=O)c2cccc(S(=O)(=O)N3CCCCCC3)c2)nc(-c2ccccc2)n1	4.89
Cc1cc(NC(=O)COC(=O)C(Nc2ccc(C(F)(F)F)cc2Cl)C(C)C)no1 (stereo not drawn)	4.92
Cc1cc(C)n(-c2nc(SCC(=O)N3CCCC3)c3c4c(sc3n2)CCCC4)n1	4.71
Cc1ccc(-c2nnc(SCC(=O)Nc3ccccc3F)o2)cc1	4.72
COC(=O)CCS(=O)(=O)c1nc(-c2ccccc2)cc(C(F)(F)F)n1	5.01
Oc1ccc(Nc2nc(-c3ccc4ccccc4c3)cs2)cc1	5.23
O=C1CSC(=S)N1Cc1cccnc1	4.72
COc1cc(OC)cc(C(=O)Nc2ccc(-c3nc4ccccc4o3)cc2)c1	5.17
CC1=C(C(=O)OCc2ccc3c(c2)OCO3)C(c2ccccc2)NC(=O)N1 (stereo not drawn)	4.85
CCc1cc(-c2[nH]ncc2-c2ccc3c(c2)OCO3)c(O)cc1O	5.10
CS(=O)(=O)c1nc(-c2cccs2)cc(C(F)(F)F)n1	5.21
CCCCCCc1cc2cc(-c3nnc(-c4ccccc4)o3)c(=O)oc2cc1O	5.46
c1ccc(-c2nc(N3CCCCCC3)c3ccccc3n2)nc1	5.81
CCOc1cc(/C=C\c2[nH]c(=O)[nH]c(=O)c2[N+](=O)[O-])ccc1OC(C)CC (stereo not drawn)	5.38
CCCCC[n+]1ccn(C2=C([O-])c3ccccc3C(=O)/C2=N\S(=O)(=O)c2ccccc2)c1	5.21
COc1ccc(CNC(=O)c2cc3c(C)nc4ccccc4c3o2)c(OC)c1	4.93
CC(=O)Nc1ccc(NC2=Nc3ccccc3N3C2=Nc2c(c(C)nn2-c2ccccc2)C3c2ccccc2)cc1 (stereo not drawn)	4.80

Structure (SMILES)	pEC50
CC1=NOC(=O)/C1=C/c1ccc(-c2ccc(Cl)cc2)o1	5.39
Cc1ccccc1CS(=O)(=O)c1nnc([C@H](Cc2ccccc2)NC(=O)OC(C)(C)C)o1	4.94
N#CC1=C(N)Oc2cc(Nc3ccccc3)ccc2C1c1ccncc1 (stereo not drawn)	5.88
Cc1cc2c(cc1C)CSC(c1c(O)ccc3ccccc13)SC2	5.24
CCOc1ccccc1-n1c(CN2CCN(C(=O)c3ccco3)CC2)nc2ccccc2c1=O	4.91
C=CCOC(=O)C1=C(C)NC(SCC(=O)Nc2nccs2)=C(C#N)C1c1cccs1 (stereo not drawn)	5.21
Cc1ccccc1N1C(=O)CC(Sc2nnc(-c3ccccc3)o2)C1=O (stereo not drawn)	4.82
C=C(C)COc1ccc(-c2n[nH]c(C)c2Oc2ccccc2OC)c(O)c1	4.96
CCOC(=O)c1sc2nc(C(C)C)c3c(c2c1N)CC(C)(C)OC3	4.68
Cc1ccc(C(=O)Nc2ncc(Cc3ccc(F)cc3)s2)o1	6.56
COC(=O)C1=C(O)/C(=C\c2ccc(CNC(=O)C(=O)Nc3ccc(C)c(C)c3)o2)N=C1C	4.88
COc1ccccc1N1CCN(CC(=O)c2c(C)[nH]c3cc(C)ccc23)CC1	4.99
CCOC(=O)Cc1c(C)nc2c(-c3cccc(Br)c3)c[nH]n2c1=O	5.52
CCOC(=O)c1sc(NC(=O)CSc2nnnn2-c2ccc(C)cc2C)nc1C	4.86
CCN(CC(O)Cn1c2ccccc2c2ccccc21)S(=O)(=O)c1ccc(C)cc1 (stereo not drawn)	4.94
Cc1cc2nc(C3CCN(CC4COc5ccccc5O4)CC3)[nH]c2cc1C (stereo not drawn)	4.70
CCOC(=O)c1cnc(-n2nc(C)cc2C)nc1NCc1ccc2c(c1)OCO2	5.63
O=C(COc1ccc(Cl)cc1)Nc1ccccc1C(=O)NCc1ccco1	4.79
COc1ccc2nc(Nc3nc(CSc4nnnn4-c4ccccc4)cc(=O)[nH]3)nc(C)c2c1	5.35
C=CCN1C(=Nc2cccnc2)SCC1(O)c1ccc(C)cc1 (stereo not drawn)	4.95
COc1ccc(NC(=O)c2oc3ccccc3c2NC(=O)COc2ccccc2OC)c(OC)c1	5.55
COc1cc(-c2nc(-c3ccc(NC(=O)c4ccc(Br)o4)cc3)no2)cc(OC)c1OC	5.13
CCOC(=O)N1CCC(c2cc(=O)n3[nH]c(C)c(-c4ccc(F)cc4)c3n2)CC1	5.19
COc1ccccc1OCC(=O)Nc1cccc(-c2nc3ccccc3o2)c1	4.86
COc1ccc(C2Oc3ccccc3C3=C2C(c2cccs2)n2ncnc2N3)cc1 (stereo not drawn)	4.79
Cc1ccc(/C=C/C(=O)c2ccccc2)cc1	4.77
